Activity calls are given as the source filed them. The calls are words filed in the database; no cut-off is given here.
Experiments:
[1] = target: Sodium-dependent serotonin transporter (Rattus norvegicus, UniProt P31652); assay: Inhibition of [3H]5-HT uptake at SERT in rat cortical synaptosomes; format: subcellular, Brain
[2] = target: T1, 5-hydroxytryptamine receptor 1A (Homo sapiens, UniProt P08908); assay: Displacement of [3H]WAY100635 from human recombinant 5-HT1A receptor expressed in CHO cells; format: cell-based
T1 sequence (P08908 whole entry): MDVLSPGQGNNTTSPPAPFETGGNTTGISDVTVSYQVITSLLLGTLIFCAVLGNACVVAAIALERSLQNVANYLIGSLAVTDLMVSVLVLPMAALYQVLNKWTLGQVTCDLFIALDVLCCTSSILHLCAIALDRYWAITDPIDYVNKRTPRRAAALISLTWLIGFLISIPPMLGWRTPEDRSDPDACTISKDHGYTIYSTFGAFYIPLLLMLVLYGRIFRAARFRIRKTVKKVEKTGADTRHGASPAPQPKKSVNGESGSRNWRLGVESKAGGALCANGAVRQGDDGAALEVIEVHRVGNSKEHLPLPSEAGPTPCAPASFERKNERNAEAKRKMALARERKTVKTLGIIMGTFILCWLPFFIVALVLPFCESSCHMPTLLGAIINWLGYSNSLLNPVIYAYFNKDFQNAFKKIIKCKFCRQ

[3] = target: T2, 5-hydroxytryptamine receptor 1D (Homo sapiens, UniProt P28221); assay: Displacement of [3H]5-HT from human recombinant 5-HT1D receptor expressed in CHO cells; format: cell-based
[4] = target: T3, 5-hydroxytryptamine receptor 1B (Homo sapiens, UniProt P28222); assay: Displacement of [3H]5-HT from human recombinant 5-HT1B receptor expressed in CHO cells; format: cell-based
[5] = target: T3, 5-hydroxytryptamine receptor 1B; assay: Intrinsic activity at human recombinant 5-HT1B receptor expressed in CHO cells by [S35]GTPgammaS binding assay relative to 5-HT; format: functional, cell-based
Procedure, shortened: (§1)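 [35S]-GTPγS binding in membranes from 10^6 cells (HEK293 for 5-HT1A; CHO for 5-HT1B, 5-HT1D), preincubated 30 min at 30 °C with compound in 20 mM HEPES pH 7.4, 3 mM MgCl2, 100 mM NaCl, 10 μM GDP, 0.2 mM ascorbate. 100 pM [35S]-GTPγS added, 30 min more at 30 °C; nonspecific with 20 μM GTPγS; filtration and scintillation counting.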

[6] = target: T2, 5-hydroxytryptamine receptor 1D; assay: Inverse agonist activity at human recombinant 5-HT1D receptor expressed in CHO cells by [S35]GTPgammaS binding assay; format: functional, cell-based; procedure, shortened: as §1
[7] = target: T4, 5-hydroxytryptamine receptor 1A (Homo sapiens) (UniProt P08908); assay: Inverse agonist activity at human recombinant 5-HT1A receptor expressed in HEK293 cells by [S35]GTPgammaS binding assay; format: functional, cell-based; procedure, shortened: as §1
T4 sequence (whole entry): T1 sequence (P08908 whole entry)

[8] = target: 5-hydroxytryptamine receptor 2B (Homo sapiens, UniProt P41595); assay: Binding affinity to human recombinant 5-HT2B receptor by radioligand displacement assay
[9] = target: T4, 5-hydroxytryptamine receptor 1A (Homo sapiens); assay: Intrinsic activity at human recombinant 5-HT1A receptor expressed in HEK293 cells by [S35]GTPgammaS binding assay relative to 5-HT; format: functional, cell-based; procedure, shortened: as §1
[10] = target: 5-hydroxytryptamine receptor 7 (Homo sapiens, UniProt P34969); assay: Binding affinity to human recombinant 5-HT7 receptor by radioligand displacement assay
[11] = target: T2, 5-hydroxytryptamine receptor 1D; assay: Intrinsic activity at human recombinant 5-HT1D receptor expressed in CHO cells by [S35]GTPgammaS binding assay relative to 5-HT; format: functional, cell-based; procedure, shortened: as §1
[12] = target: 5-hydroxytryptamine receptor 6 (Homo sapiens, UniProt P50406); assay: Binding affinity to human recombinant 5-HT6 receptor by radioligand displacement assay
D(2) dopamine receptor = D(2) dopamine receptor (Homo sapiens, UniProt P14416); assay: Binding affinity to human recombinant dopamine D2 receptor by radioligand displacement assay
[13] = target: T5, 5-hydroxytryptamine receptor 2C (Homo sapiens, UniProt P28335); assay: Binding affinity to human recombinant 5-HT2C receptor by radioligand displacement assay
T5 sequence (P28335 whole entry): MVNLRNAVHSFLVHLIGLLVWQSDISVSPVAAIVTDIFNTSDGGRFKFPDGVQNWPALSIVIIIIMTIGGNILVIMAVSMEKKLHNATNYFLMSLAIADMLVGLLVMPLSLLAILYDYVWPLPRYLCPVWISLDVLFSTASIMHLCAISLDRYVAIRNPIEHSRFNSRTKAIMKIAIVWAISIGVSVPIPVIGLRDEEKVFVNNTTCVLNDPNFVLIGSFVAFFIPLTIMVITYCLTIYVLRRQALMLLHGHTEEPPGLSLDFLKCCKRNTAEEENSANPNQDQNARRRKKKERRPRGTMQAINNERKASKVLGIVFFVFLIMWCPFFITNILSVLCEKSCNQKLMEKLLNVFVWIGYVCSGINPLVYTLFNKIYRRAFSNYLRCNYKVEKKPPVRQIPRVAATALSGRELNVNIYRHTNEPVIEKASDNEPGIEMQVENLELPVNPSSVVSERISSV

[14] = target: T3, 5-hydroxytryptamine receptor 1B; assay: Inverse agonist activity at human recombinant 5-HT1B receptor expressed in CHO cells by [S35]GTPgammaS binding assay; format: functional, cell-based; procedure, shortened: as §1
[15] = target: 5-hydroxytryptamine receptor 2A (Homo sapiens, UniProt P28223); assay: Binding affinity to human recombinant 5-HT2A receptor by radioligand displacement assay
D(3) dopamine receptor = D(3) dopamine receptor (Homo sapiens, UniProt P35462); assay: Binding affinity to human recombinant dopamine D3 receptor by radioligand displacement assay
[16] = target: Voltage-gated inwardly rectifying potassium channel KCNH2 (Homo sapiens, UniProt Q12809); assay: Displacement of [3H]dofetilide from human ERG by SPA

5-hydroxytryptamine receptor 2A, sequence (P28223 whole entry): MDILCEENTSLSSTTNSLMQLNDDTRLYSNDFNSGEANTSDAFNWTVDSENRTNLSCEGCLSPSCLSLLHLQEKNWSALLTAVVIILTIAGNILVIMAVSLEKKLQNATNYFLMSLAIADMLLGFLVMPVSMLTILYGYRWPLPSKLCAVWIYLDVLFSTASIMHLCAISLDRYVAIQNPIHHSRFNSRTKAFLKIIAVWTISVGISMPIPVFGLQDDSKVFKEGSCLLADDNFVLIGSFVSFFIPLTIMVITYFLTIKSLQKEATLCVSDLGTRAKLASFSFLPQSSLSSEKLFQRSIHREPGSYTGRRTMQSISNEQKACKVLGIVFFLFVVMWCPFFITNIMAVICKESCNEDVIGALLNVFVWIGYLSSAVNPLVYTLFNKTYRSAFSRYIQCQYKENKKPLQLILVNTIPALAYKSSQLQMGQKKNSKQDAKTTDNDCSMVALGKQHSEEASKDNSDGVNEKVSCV
T2 sequence (P28221 whole entry): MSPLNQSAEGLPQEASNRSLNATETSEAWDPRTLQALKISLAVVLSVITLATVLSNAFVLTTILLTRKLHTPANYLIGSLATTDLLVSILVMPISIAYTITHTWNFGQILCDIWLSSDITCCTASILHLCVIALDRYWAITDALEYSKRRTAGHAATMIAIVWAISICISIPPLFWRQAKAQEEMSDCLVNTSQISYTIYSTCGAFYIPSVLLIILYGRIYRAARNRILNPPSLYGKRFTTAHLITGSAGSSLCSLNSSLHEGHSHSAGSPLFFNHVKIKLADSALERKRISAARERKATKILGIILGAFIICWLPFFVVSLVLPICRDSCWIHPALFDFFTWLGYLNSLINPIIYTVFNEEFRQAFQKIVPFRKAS
D(2) dopamine receptor, sequence (P14416 whole entry): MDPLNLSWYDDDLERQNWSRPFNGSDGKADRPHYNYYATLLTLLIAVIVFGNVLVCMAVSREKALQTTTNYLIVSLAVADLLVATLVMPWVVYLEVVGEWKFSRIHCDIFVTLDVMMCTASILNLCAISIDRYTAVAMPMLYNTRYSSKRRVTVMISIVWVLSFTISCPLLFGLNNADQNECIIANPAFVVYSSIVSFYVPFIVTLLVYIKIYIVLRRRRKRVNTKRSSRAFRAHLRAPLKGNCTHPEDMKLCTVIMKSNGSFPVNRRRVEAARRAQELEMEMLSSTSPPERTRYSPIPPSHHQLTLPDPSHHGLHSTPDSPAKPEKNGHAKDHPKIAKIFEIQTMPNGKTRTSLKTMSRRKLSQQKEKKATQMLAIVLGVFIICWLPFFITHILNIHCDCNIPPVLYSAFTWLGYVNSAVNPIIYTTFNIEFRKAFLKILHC
5-hydroxytryptamine receptor 2B, sequence (P41595 whole entry): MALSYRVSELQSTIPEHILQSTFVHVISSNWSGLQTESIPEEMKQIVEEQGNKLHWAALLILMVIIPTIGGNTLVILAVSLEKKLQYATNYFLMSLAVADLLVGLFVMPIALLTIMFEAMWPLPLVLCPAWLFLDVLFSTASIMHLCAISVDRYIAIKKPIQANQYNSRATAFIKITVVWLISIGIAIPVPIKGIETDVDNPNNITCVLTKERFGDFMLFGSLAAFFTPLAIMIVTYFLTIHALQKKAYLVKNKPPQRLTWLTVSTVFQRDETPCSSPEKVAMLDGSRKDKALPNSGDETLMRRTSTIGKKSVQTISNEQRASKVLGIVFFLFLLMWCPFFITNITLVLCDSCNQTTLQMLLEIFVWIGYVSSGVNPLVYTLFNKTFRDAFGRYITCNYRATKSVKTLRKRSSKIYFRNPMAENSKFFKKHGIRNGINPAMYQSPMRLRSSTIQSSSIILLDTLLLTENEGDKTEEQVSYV
5-hydroxytryptamine receptor 6, sequence (P50406 whole entry): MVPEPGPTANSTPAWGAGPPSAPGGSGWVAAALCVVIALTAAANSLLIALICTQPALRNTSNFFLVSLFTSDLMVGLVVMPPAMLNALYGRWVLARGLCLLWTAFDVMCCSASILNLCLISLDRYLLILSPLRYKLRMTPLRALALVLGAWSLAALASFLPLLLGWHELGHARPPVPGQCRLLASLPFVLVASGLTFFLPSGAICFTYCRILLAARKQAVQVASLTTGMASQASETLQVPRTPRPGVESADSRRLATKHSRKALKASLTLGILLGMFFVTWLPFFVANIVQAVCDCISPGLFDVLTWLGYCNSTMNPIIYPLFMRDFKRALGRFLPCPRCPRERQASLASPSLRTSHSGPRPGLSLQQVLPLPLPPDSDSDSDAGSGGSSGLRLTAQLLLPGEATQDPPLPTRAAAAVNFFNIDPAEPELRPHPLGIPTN
5-hydroxytryptamine receptor 7, sequence (P34969 whole entry): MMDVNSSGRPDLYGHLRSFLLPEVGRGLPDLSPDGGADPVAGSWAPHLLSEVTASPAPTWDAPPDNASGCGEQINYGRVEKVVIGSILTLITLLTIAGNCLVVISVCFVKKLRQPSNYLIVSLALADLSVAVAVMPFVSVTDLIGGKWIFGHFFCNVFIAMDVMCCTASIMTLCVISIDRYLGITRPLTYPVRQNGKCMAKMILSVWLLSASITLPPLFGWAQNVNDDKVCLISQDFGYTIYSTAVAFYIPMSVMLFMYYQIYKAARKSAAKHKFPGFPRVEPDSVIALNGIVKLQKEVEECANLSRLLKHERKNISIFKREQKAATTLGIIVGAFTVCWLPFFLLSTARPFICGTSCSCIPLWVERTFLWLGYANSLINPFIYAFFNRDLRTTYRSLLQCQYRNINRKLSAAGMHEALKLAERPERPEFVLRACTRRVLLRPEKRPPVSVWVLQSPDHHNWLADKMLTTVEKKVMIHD
Sodium-dependent serotonin transporter, sequence (P31652 whole entry): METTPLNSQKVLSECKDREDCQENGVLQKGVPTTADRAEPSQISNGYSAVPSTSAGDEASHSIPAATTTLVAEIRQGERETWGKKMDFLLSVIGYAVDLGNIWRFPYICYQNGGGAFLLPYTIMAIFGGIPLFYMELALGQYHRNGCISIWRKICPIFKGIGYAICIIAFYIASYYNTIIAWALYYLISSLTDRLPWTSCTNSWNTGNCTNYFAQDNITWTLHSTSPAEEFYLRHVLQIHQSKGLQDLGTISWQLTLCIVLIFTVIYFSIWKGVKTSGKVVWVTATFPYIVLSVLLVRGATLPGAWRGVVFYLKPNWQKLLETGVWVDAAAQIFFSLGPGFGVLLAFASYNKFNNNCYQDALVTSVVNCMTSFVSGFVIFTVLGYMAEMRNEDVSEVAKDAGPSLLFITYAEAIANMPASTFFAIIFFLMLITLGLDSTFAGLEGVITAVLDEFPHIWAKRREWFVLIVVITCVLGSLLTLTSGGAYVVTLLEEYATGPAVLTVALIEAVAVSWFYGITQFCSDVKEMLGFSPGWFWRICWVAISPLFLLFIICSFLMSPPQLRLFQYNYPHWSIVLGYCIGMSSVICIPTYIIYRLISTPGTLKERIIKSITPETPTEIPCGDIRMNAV
D(3) dopamine receptor, sequence (P35462 whole entry): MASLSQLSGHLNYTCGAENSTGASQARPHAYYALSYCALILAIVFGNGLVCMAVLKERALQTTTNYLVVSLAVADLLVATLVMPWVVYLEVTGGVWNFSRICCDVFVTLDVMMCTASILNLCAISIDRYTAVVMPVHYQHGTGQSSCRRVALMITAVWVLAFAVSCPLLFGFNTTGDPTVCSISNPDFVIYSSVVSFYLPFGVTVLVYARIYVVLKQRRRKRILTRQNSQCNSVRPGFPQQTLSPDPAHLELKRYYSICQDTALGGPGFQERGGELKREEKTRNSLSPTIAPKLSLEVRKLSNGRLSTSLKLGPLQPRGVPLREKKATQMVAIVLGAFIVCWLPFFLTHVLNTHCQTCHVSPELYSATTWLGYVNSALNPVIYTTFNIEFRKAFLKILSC
T3 sequence (P28222 whole entry): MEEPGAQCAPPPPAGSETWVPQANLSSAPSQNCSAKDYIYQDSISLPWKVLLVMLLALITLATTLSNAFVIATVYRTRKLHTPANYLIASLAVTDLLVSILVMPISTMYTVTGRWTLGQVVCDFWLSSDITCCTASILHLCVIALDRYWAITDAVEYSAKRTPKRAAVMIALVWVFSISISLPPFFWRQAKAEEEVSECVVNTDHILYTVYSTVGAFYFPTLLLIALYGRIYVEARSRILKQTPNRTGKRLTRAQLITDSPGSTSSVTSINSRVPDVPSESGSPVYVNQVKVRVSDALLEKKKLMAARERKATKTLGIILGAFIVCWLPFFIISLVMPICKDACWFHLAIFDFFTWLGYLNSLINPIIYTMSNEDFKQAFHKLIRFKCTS

Compound	Ki [1] [nM]	Ki [2] [nM]	Ki [3] [nM]	Ki [4] [nM]	Activity [7]	Activity [14]	other results
COc1ccccc1C(=O)Nc1cccc(CCN2CCN(c3cccc4nc(C)ccc34)CC2)c1	794	2.51	0.631	3.98	–	–	–
Cc1ccc2c(N3CCN(CCc4cccc(NC(=O)c5ccccc5F)c4)CC3)cccc2n1	631	1	0.251	3.16	Active	–	Intrinsic activity [5]: 0; Activity [6]: Active
Cc1ccc2c(N3CCN(CCc4cccc(N5C(=O)CCC5=O)c4)CC3)cccc2n1	20000	3.16	1.58	39.8	–	–	–
COC(=O)Nc1cccc(CCN2CCN(c3cccc4nc(C)ccc34)CC2)c1	501	0.398	0.251	–	–	Active	Ki [8]: 200 nM; Intrinsic activity [9]: 0; Ki [10]: 25.1 nM; Intrinsic activity [11]: 0; Ki [12]: > 1580 nM; Ki (D(2) dopamine receptor): 200 nM; Ki [13]: 794 nM; Ki [15]: 200 nM; Ki (D(3) dopamine receptor): 100 nM
COc1ccc(C(=O)Nc2cccc(CCN3CCN(c4cccc5nc(C)ccc45)CC3)c2)cc1	1260	3.16	0.501	3.98	Active	Active	Activity [6]: Active
CCCNC(=O)Nc1cccc(CCN2CCN(c3cccc4nc(C)ccc34)CC2)c1	794	5.01	0.158	2	–	–	–
CCC(=O)Nc1cccc(CCN2CCN(c3cccc4nc(C)ccc34)CC2)c1	1260	2	0.2	1.26	–	Active	Intrinsic activity [9]: 0; Activity [6]: Active
COc1cccc(C(=O)Nc2cccc(CCN3CCN(c4cccc5nc(C)ccc45)CC3)c2)c1	1260	2	0.158	1.58	–	–	–
CC(=O)N(C)c1cccc(CCN2CCN(c3cccc4nc(C)ccc34)CC2)c1	–	2	0.316	12.6	–	–	Intrinsic activity [9]: 0.1; Intrinsic activity [5]: 0.2; Intrinsic activity [11]: 0
Cc1ccc2c(N3CCN(CCc4cccc(NC(=O)c5scnc5C)c4)CC3)cccc2n1	501	0.398	0.251	2	Active	–	Intrinsic activity [5]: 0; Activity [6]: Active
Cc1ccc2c(N3CCN(CCc4cccc(NC(=O)c5csc(C)n5)c4)CC3)cccc2n1	501	0.794	0.398	3.16	Active	Active	Ki [16]: 316 nM; Activity [6]: Active
Cc1ccc2c(N3CCN(CCc4cccc(NC(=O)c5ccc(F)cc5)c4)CC3)cccc2n1	794	1.26	0.398	5.01	Active	Active	Intrinsic activity [11]: 0
Cc1ccc2c(N3CCN(CCc4cccc(NC(=O)NC(C)(C)C)c4)CC3)cccc2n1	794	7.94	0.251	3.98	–	–	–
Cc1ccc2c(N3CCN(CCc4cccc(NC(=O)Nc5cccc(F)c5)c4)CC3)cccc2n1	2510	3.98	0.631	3.98	–	Active	Intrinsic activity [9]: 0; Intrinsic activity [11]: 0
Cc1ccc2c(N3CCN(CCc4cccc(N5CCCOC5=O)c4)CC3)cccc2n1	–	2.51	0.251	31.6	–	–	–
CC(=O)Nc1cccc(CCN2CCN(c3cccc4nc(C)ccc34)CC2)c1	1260	1	0.251	0.501	–	–	Ki [8]: 158 nM; Ki [10]: 63.1 nM; Ki [12]: > 3980 nM; Ki (D(2) dopamine receptor): 398 nM; Ki [13]: 1000 nM; Ki [15]: 251 nM; Ki (D(3) dopamine receptor): 158 nM
Cc1ccc2c(N3CCN(CCc4cccc(NC(=O)c5cnccn5)c4)CC3)cccc2n1	398	0.501	0.2	1.26	–	–	Ki [8]: 794 nM; Ki [10]: 200 nM; Ki [12]: 794 nM; Ki (D(2) dopamine receptor): 200 nM; Ki [13]: > 1580 nM; Ki [15]: 158 nM; Ki (D(3) dopamine receptor): 79.4 nM
Cc1ccc2c(N3CCN(CCc4cccc(NC(=O)Nc5ccc(F)cc5)c4)CC3)cccc2n1	1260	2.51	0.501	3.16	–	–	–
Cc1ccc2c(N3CCN(CCc4cccc(NC(=O)c5cccc(F)c5)c4)CC3)cccc2n1	631	0.631	0.316	3.16	Active	Active	Activity [6]: Active
Cc1ccc2c(OCCN3CCC(Cc4cccc(NS(C)(=O)=O)c4)CC3)cccc2n1	–	–	–	–	Active	–	Intrinsic activity [5]: 0.3; Intrinsic activity [11]: 0
Cc1ccc2c(N3CCN(CCc4ccc5c(c4)NC(=O)CO5)CC3)cccc2n1	–	–	–	–	–	–	Intrinsic activity [9]: 0.2; Intrinsic activity [5]: 0.1
Cc1ccc2c(N3CCN(CCc4cccc(-n5cccn5)c4)CC3)cccc2n1	316	0.501	0.158	1.58	–	–	Ki [8]: 79.4 nM; Ki [10]: 126 nM; Ki [12]: > 10000 nM; Ki (D(2) dopamine receptor): 398 nM; Ki [13]: 2000 nM; Ki [15]: 398 nM; Ki (D(3) dopamine receptor): 50.1 nM
Cc1ccc2c(N3CCN(CCc4cccc(N5CCCNC5=O)c4)CC3)cccc2n1	–	3.16	0.316	39.8	–	–	–
CCOC(=O)Nc1cccc(CCN2CCN(c3cccc4nc(C)ccc34)CC2)c1	794	1.26	0.126	1.26	–	–	–
CCCS(=O)(=O)Nc1cccc(CCN2CCN(c3cccc4nc(C)ccc34)CC2)c1	–	1.58	0.631	2	–	–	–
Cc1ccc2c(N3CCN(CCc4cccc(N)c4)CC3)cccc2n1	–	15.8	0.501	7.94	–	–	–
Cc1ccc2c(N3CCN(CCc4cccc(NC(=O)C(C)(C)C)c4)CC3)cccc2n1	1580	6.31	0.316	2	Active	Active	Activity [6]: Active
Cc1ccc2c(N3CCN(CCc4cccc(NC(=O)Nc5ccccc5F)c4)CC3)cccc2n1	2000	3.16	0.2	1	–	–	–
Cc1ccc2c(N3CCN(CCc4cccc(NC(=O)C(C)C)c4)CC3)cccc2n1	1260	2	0.158	1.58	Active	Active	Activity [6]: Active
Cc1ccc2c(N3CCN(CCc4cccc(NS(C)(=O)=O)c4)CC3)cccc2n1	3160	0.794	0.126	0.794	–	–	Ki [16]: 501 nM; Ki [8]: 398 nM; Ki [10]: 100 nM; Ki [12]: > 2510 nM; Ki (D(2) dopamine receptor): 398 nM; Ki [13]: 3160 nM; Ki [15]: 794 nM; Ki (D(3) dopamine receptor): 200 nM

From ChEMBL document CHEMBL1629528 (J Med Chem, 2010)
